# Assay results reported in ChEMBL document CHEMBL1123866, “Benzimidazole derivatives with atypical antiinflammatory activity” (J Med Chem, 1987).
# Tested on: Rattus norvegicus
# Assay: Antiinflammatory activity was evaluated for the compound in rat adjuvant arthritis model and the percent of inhibition was determined at 1 mg/kg dose administered orally
# Conditions: po, read-out: Inhibition
row,SMILES,inhibition in vivo at 1 mg/kg [%]
1,COc1ccc2c(c1)c(CC(=O)O)c(C)n2C(=O)c1ccc(Cl)cc1 [INDOMETHACIN],69

# Tested on: Rattus norvegicus
# Assay: Anti-inflammatory activity (% inhibition of paw swelling)in rat adjuvant arthritis model at 25 mg/kg oral dose
# Type: functional
# Conditions: not given
# Method in brief: (§1)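 Rats, ten per group, were dosed orally with a suspension in 1% acacia in distilled water, starting immediately after adjuvant injection and then once daily for 14 days in total. Foot volume of the noninjected hind paw was measured by mercury displacement to the lateral malleolus 24 h after the final dose. Percent inhibition of swelling was calculated against untreated arthritic controls.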
row,SMILES,inhibition in vivo at 25 mg/kg [%]
1,O=S(=O)(c1nc2cc(Cl)ccc2[nH]1)C(F)(F)C(F)(F)F,0
2,COC(=O)c1ccc2[nH]c(S(=O)(=O)CC(F)(F)F)nc2c1,11
3,O=S(=O)(CC(F)(F)F)c1nc2cc(Cl)c(Cl)cc2[nH]1,24
4,Cc1ccc2[nH]c(S(=O)(=O)C(F)(F)C(F)(F)F)nc2c1,8
5,O=S(=O)(CC(F)(F)F)c1nc2cc(F)ccc2[nH]1,43
6,O=S(=O)(CC(F)(F)F)c1nc2ccccc2[nH]1,52
7,Cc1ccc2[nH]c(S(=O)(=O)CC(F)(F)F)nc2c1,52
8,CCc1ccc2[nH]c(S(=O)(=O)CC(F)(F)F)nc2c1,34
9,O=S(=O)(CC(F)(F)F)c1nc2cc(Cl)ccc2[nH]1,28
10,CCS(=O)(=O)c1nc2cc(C)ccc2[nH]1,17
11,O=S(=O)(c1nc2cc(Cl)ccc2[nH]1)C(F)(F)C(F)(F)C(F)(F)F,0
12,Cc1cc2[nH]c(S(=O)(=O)CC(F)(F)F)nc2cc1F,44
13,Cc1cc2nc(S(=O)(=O)CC(F)(F)F)[nH]c2cc1C,18
14,CCCc1ccc2[nH]c(S(=O)(=O)CC(F)(F)F)nc2c1,0
15,O=S(=O)(CC(F)(F)F)c1nc2cc(C(F)(F)F)ccc2[nH]1,0
16,CC(C)Cc1ccc(C(C)C(=O)O)cc1 (stereo not drawn) [IBUPROFEN],73

# Tested on: Rattus norvegicus
# Assay: Antiinflammatory activity was evaluated for the compound in rat adjuvant arthritis model and the percent of inhibition was determined at 50 mg/kg dose administered orally
# Type: functional
# Conditions: route oral
# Method in brief: as §1
row,SMILES,inhibition in vivo at 50 mg/kg [%]
1,Cc1ccc2[nH]c(S(=O)(=O)CC(F)(F)F)nc2c1,72
